TRPC4 act = TRPC4 (mouse) channel activation; Q9QUQ5; HEK293 TRPC4beta/mu-opioid, Fluo4 calcium fluorescence; active compounds read high; B-score at 10 µM; 0.49% of 310,000 active; AID 2237;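 active = B-score above 5 SD of library B-scores, and initial fluorescence ratio not above library mean plus 5 SD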;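 also: positive B-score marks a calcium rise read as TRPC4 activation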
Target sequence (Q9QUQ5 whole entry, looked up): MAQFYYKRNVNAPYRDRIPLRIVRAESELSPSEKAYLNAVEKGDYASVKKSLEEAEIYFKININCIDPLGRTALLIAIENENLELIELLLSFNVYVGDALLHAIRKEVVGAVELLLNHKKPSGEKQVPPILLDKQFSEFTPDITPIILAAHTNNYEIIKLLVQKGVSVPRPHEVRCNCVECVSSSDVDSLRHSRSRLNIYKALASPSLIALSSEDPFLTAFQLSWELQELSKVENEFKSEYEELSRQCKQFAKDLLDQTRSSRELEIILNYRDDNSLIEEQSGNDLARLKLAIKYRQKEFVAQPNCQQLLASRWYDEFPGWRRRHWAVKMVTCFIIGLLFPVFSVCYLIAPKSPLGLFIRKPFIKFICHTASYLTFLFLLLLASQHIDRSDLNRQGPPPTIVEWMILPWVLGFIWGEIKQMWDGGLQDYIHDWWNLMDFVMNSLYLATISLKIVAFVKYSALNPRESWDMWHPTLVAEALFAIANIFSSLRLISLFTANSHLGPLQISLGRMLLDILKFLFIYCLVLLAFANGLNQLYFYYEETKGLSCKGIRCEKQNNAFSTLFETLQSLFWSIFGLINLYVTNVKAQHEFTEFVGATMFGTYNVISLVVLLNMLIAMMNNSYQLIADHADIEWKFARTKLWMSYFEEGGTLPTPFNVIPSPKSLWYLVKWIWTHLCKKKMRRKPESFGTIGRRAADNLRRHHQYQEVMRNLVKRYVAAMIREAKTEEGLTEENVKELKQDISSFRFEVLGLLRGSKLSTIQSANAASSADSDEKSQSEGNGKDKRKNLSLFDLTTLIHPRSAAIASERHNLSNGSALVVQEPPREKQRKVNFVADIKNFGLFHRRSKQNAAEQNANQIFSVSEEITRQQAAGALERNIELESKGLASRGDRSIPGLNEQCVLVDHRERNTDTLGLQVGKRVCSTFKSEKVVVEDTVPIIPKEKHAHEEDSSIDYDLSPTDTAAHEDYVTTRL
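Assay system: HEK293 stable line with TRPC4beta plus mu-opioid receptor. Times: dye 45 min RT, read 110 s. Measured by: kinetic Fluo4 calcium fluorescence. Measure: B score of integrated ratio. Controls: assay buffer as low control, maximal DAMGO as high control.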
TRPC6 inh = inhibitors of mouse TRPC6 channel; Q61143; 1.1% of 310,000 active; HEK293-TRPC6, membrane potential dye, ACh-evoked depolarization; active compounds read low; B-score at 10 µM;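 active = B-score under library mean minus 3 SD, initial fluorescence not abnormally high, positive integrated signal ratio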;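 also: B-score derived from integrated fluorescence ratio over the kinetic read; more negative B-score means stronger inhibition of depolarization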
TRPC4 block = inhibitors of mouse TRPC4 channel; AID 2247; B-score at 10 µM; 0.39% of 300,000 active; HEK293 TRPC4beta/mu-opioid, DAMGO-evoked Fluo4 calcium flux; active compounds read low;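 active = B-score over 3 SD under the library average, no early fluorescence shift, positive overall ratio signal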
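Assay system: HEK293 cells with stable TRPC4beta plus mu-opioid receptor expression. Dosing: single dose. Measured by: Fluo4 Ca2+ flux fluorescence. Also added: DAMGO in two steps, submaximal then maximal. Read-out: B score from integrated Fluo4 fluorescence ratio.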
TRPC4 potent = allosteric potentiators of mouse TRPC4 channel. Q9QUQ5. HEK293 TRPC4beta/mu-opioid, DAMGO EC20, Fluo-4 Ca2+ flux; active compounds read high. B-score at 10 µM. 0.42% of 310,000 active. AID 2227;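 active = B-score of calcium response area above 5 SD of library B-scores, with initial fluorescence ratio within 5 SD of library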;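 also: B-score of integrated fluorescence ratio over time as area under calcium response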
TRPC6 activator = mouse TRPC6 channel activation; B-score at 10 µM; HEK293-TRPC6 membrane potential dye fluorescence; active compounds read high; AID 2550; 0.13% of 310,000 active; Q61143;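 active = B-score of the integrated fluorescence ratio above library mean plus 3 SD, and starting fluorescence ratio within library mean plus 5 SD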;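 also: higher score means more depolarization so channel activation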
HEK293 MPD ctr = checks TRPC6 modulator effects in parental HEK293 cells; shares compounds with TRPC6 inh; membrane potential dye fluorescence; 51% of 2,400 active; membrane potential signal change, % at 10 µM;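 active = membrane potential signal moves up or down beyond 5 SD from buffer-only wells, on both duplicate plates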
HEK293 MPD ctr 2 = second check of TRPC6 modulator effects in parental HEK293 cells; 14% of 2,400 active; membrane potential dye fluorescence; after compound, maximal acetylcholine stimulation; inhibition, % at 10 µM; shares compounds with TRPC6 inh;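 active = membrane potential signal drops by more than 5 SD from the mean control signal, in both duplicate plates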;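 also: plate controls were acetylcholine ECmax control wells for no effect and buffer only wells for full effect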
TRPC4 ctr mod = mouse TRPC4 off-target activity of TRPC6 modulators; shares compounds with TRPC6 inh; HEK293 TRPC4/mu-opioid, membrane potential fluorescence; percent change from control (negative = decrease, positive = increase), % at 10 µM; 69% of 2,400 active;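 active = membrane potential signal moved up or down beyond 5 SD of buffer control wells, in both duplicate plates, actives on both sides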;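 also: plate controls were assay buffer wells for no effect and DAMGO maximal-effect wells for full effect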
TRPC4/MOR inh 2 = second selectivity test of TRPC6 modulators against mouse TRPC4 | shares compounds with TRPC6 inh | HEK293 TRPC4/mu-opioid, membrane potential dye fluorescence; stimulated with maximal-effect DAMGO | inhibition, % at 10 µM | 55% of 2,400 active | AID 488928;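 active = drop in membrane potential signal beyond 5 SD of the control wells in both duplicate plates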;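 also: TRPC4 counter screen for TRPC6 hits run under conditions tuned for TRPC6 not TRPC4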
TRPC6 inh conf = confirmation of mouse TRPC6 inhibitors; HEK293-TRPC6, membrane potential dye, ACh-evoked depolarization; shares compounds with TRPC6 inh; inhibition, % at 10 µM; 43% of 3,300 active;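 active = fluorescence ratio falls more than 5 SD below the full-stimulation control mean, in both duplicate runs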;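 also: integrated fluorescence ratio of peak minus minimum over baseline after agonist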
TRPC6 act conf = mouse TRPC6 activator confirmation; activation, % at 10 µM; shares compounds with TRPC6 inh; 11% of 2,800 active; HEK293-TRPC6 membrane potential dye fluorescence, FDSS;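 active = ratio signal rise beyond 5 SD above unstimulated control wells' mean, seen in both duplicate runs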;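 also: plate controls were buffer EC0 wells for no effect and acetylcholine ECmax response for full effect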
Starred values were filed as active, the others as inactive. A selection: hits, their analogues and other compounds. The true share with any hit is near 2.3%.

CCC(C)(C)n1nnnc1C(c1ccc(F)cc1)N1CCN(C(=O)c2ccco2)CC1 (stereo unspecified) was read as TRPC4 act inactive, TRPC6 inh -5.5*, TRPC4 block inactive, TRPC4 potent inactive, TRPC6 activator inactive, HEK293 MPD ctr 124%*, HEK293 MPD ctr 2 inactive, TRPC4 ctr mod 28%*, TRPC4/MOR inh 2 34%* and TRPC6 inh conf inactive.
`Cc1cc(C)nc(NC(N)=NCCc2c[nH]c3ccccc23)n1` gave TRPC4 act inactive, TRPC6 inh -5*, TRPC4 block inactive, TRPC4 potent inactive, TRPC6 activator inactive, HEK293 MPD ctr -222%*, HEK293 MPD ctr 2 inactive, TRPC4 ctr mod -42%*, TRPC4/MOR inh 2 46%*, TRPC6 inh conf 54%* and TRPC6 act conf inactive.
Screening Clc1ccc(SCCCCN2CCOCC2)cc1 returned TRPC4 act inactive, TRPC6 inh inactive, TRPC4 block inactive, TRPC4 potent inactive and TRPC6 activator inactive.
`COc1ccc(NC(=O)c2ccc(N3CCOCC3)nc2)cc1` gave TRPC4 act inactive, TRPC6 inh inactive, TRPC4 block inactive, TRPC4 potent inactive and TRPC6 activator inactive.
CCNCCOC(c1ccccc1)c1ccccc1 was read as TRPC4 act inactive, TRPC6 inh -5.8*, TRPC4 block inactive, TRPC4 potent inactive, TRPC6 activator inactive, HEK293 MPD ctr 142%*, HEK293 MPD ctr 2 inactive, TRPC4 ctr mod 27%*, TRPC4/MOR inh 2 36%* and TRPC6 inh conf inactive.
For COc1cccc(CN(C)Cc2c(O)ccc3ccccc23)c1 the results were TRPC4 act inactive, TRPC6 inh inactive, TRPC4 block inactive, TRPC4 potent inactive and TRPC6 activator inactive.
COCCNc1nc(C)cc(-c2cc(C(=O)NCc3ccccc3)on2)n1 was read as TRPC4 act inactive, TRPC6 inh inactive, TRPC4 block inactive, TRPC4 potent inactive and TRPC6 activator inactive.
`CCOC(=O)N1CCN(C(=O)c2cccc(NS(=O)(=O)c3ccc(F)c(F)c3)c2)CC1` gave TRPC4 act inactive, TRPC6 inh inactive, TRPC4 block inactive, TRPC4 potent inactive and TRPC6 activator inactive.
O=C(CN1C2=NCCN2c2ccccc21)c1ccc(Br)cc1 was read as TRPC4 act inactive, TRPC6 inh -5.3*, TRPC4 block inactive, TRPC4 potent inactive, TRPC6 activator inactive, HEK293 MPD ctr inactive, HEK293 MPD ctr 2 inactive, TRPC4 ctr mod inactive, TRPC4/MOR inh 2 72%*, TRPC6 inh conf 38%* and TRPC6 act conf inactive.
CCOC(=O)c1c(N)sc2c1CCCC2 was read as TRPC4 act inactive, TRPC6 inh inactive, TRPC4 block inactive, TRPC4 potent inactive and TRPC6 activator inactive.
`Cc1cc(N2CCN(S(=O)(=O)c3ccccc3)CC2)c2ccccc2n1` gave TRPC4 act inactive, TRPC6 inh -8.9*, TRPC4 block inactive, TRPC4 potent inactive, TRPC6 activator inactive, HEK293 MPD ctr -187%*, HEK293 MPD ctr 2 inactive, TRPC4 ctr mod -31%*, TRPC4/MOR inh 2 68%*, TRPC6 inh conf 48%* and TRPC6 act conf inactive.
For COc1ccc(CN2C(=O)N(c3ccccc3)C(=O)C2CC(=O)Nc2ccccc2)cc1OC (stereo unspecified) the results were TRPC4 act inactive, TRPC6 inh inactive, TRPC4 block inactive, TRPC4 potent inactive and TRPC6 activator inactive.
For CCn1c(SC)nnc1C1CCN(CC(=O)Nc2ccccc2N2CCOCC2)CC1 the results were TRPC4 act inactive, TRPC6 inh -5.4*, TRPC4 block inactive, TRPC4 potent inactive, TRPC6 activator inactive, HEK293 MPD ctr inactive, HEK293 MPD ctr 2 inactive, TRPC4 ctr mod inactive, TRPC4/MOR inh 2 inactive, TRPC6 inh conf inactive and TRPC6 act conf inactive.
Screening CSc1nc(SCC(=O)NCC2CCCO2)c2c3c(sc2n1)CN(C)CC3 (stereo unspecified) returned TRPC4 act inactive, TRPC6 inh -5*, TRPC4 block inactive, TRPC4 potent inactive, TRPC6 activator inactive, HEK293 MPD ctr -134%*, HEK293 MPD ctr 2 inactive, TRPC4 ctr mod -28%*, TRPC4/MOR inh 2 inactive, TRPC6 inh conf inactive and TRPC6 act conf inactive.
CC[C@H](C)[C@H](NC(=O)OCc1ccccc1)C(=O)Nc1ccc(NC(C)=O)cc1 was read as TRPC4 act inactive, TRPC6 inh inactive, TRPC4 block inactive, TRPC4 potent inactive and TRPC6 activator inactive.
Screening O=C(NNc1ccc(C(F)(F)F)cc1[N+](=O)[O-])c1ccc(NS(=O)(=O)c2ccc(F)cc2)cc1 returned TRPC4 act inactive, TRPC6 inh -5.4*, TRPC4 block inactive, TRPC4 potent inactive, TRPC6 activator inactive, HEK293 MPD ctr -112%*, HEK293 MPD ctr 2 inactive, TRPC4 ctr mod -26%*, TRPC4/MOR inh 2 62%*, TRPC6 inh conf 64%* and TRPC6 act conf inactive.
For COc1ccc(C)cc1NC(=O)Nc1ccccc1 the results were TRPC4 act inactive, TRPC6 inh inactive, TRPC4 block inactive, TRPC4 potent inactive and TRPC6 activator inactive.
Screening CCN(CC)c1ccc(N=C2C(=O)Nc3ccccc32)cc1 returned TRPC4 act inactive, TRPC6 inh -7.5*, TRPC4 block inactive, TRPC4 potent inactive, TRPC6 activator inactive, HEK293 MPD ctr -261%*, HEK293 MPD ctr 2 inactive, TRPC4 ctr mod -40%*, TRPC4/MOR inh 2 89%*, TRPC6 inh conf 76%* and TRPC6 act conf inactive.
For COc1ccc(CC(NC(=O)c2ccccc2)C(=O)NCC(=O)O)cc1 (stereo unspecified) the results were TRPC4 act inactive, TRPC6 inh inactive, TRPC4 block inactive, TRPC4 potent inactive and TRPC6 activator inactive.

From PubChem BioAssay
